# Assay outcomes from PubChem BioAssay.
# Shown are actives, neighbours in structure and some others; about 2.2% of the full set was active somewhere.
# miR122 inh: blocks miR-122 activity in Huh7 sensor cells | AID 602342 | actives 0.3% (n = 340,000) | Huh7 miR-122 Renilla luciferase sensor, 48 h; neutral wells = 0, positive control = 100 | activation (reporter increase), % at 12.5 µM;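 active = mean replicate activation score at least 90 and every replicate individually at or above 90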;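 note: higher luciferase means less miR-122 activity so hits act as miR-122 inhibitors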
# NR2E3 ag-1: NR2E3 (human) agonism | AID 2300 | inhibition of corepressor binding, % at 4.78 µM | GST-NR2E3/biotin-RetCOR TR-FRET, 1536-well | Q9Y5X4 | actives 0.12% (n = 320,000);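 active = percent inhibition above the cutoff of mean plus 3 SD of all tested compounds, set per screening campaign, cut at about 20% in these data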;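 note: 0% = DMSO wells and 100% = biotin wells as full block of FRET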
# Target sequence (Q9Y5X4 whole entry, looked up): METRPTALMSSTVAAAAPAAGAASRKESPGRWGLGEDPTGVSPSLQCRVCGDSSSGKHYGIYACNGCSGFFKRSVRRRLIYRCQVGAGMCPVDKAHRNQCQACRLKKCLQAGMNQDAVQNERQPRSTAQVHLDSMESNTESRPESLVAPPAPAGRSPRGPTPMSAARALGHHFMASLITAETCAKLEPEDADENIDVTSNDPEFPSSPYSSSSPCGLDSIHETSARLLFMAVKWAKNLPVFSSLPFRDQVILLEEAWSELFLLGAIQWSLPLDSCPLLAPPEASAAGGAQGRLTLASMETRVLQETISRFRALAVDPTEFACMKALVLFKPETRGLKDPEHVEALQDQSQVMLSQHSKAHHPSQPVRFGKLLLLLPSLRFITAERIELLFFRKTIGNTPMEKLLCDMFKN
#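 Material – GST-tagged NR2E3 plus biotinylated RetCOR corepressor · Quantity – NR2E3 fusion 1.35 nM · Times – 5 h incubation at 4 °C · Medium – pH 7.5 Tris-based buffer · Technique – TR-FRET, Eu(K)-anti-GST donor, streptavidin-D2 acceptor, ex 340, em 617/671 nm · Benchmarks – high control biotin, low control 0.6% DMSO · Format – 1536-well plates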
# FGF22 binding: binders of recombinant human FGF22 by thermal shift | Q9HCT0 | SYPRO orange fluorescence; percent of sucrose octasulfate shift, DMSO zero | activity (Tm shift, normalised), % at 9.99 µM | actives 1.5% (n = 340,000) | AID 651658;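 active = mean Tm shift, scaled 0 neutral to 100 positive control, at about 1.3% or above, every replicate too, limit read from the data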
# Target sequence (Q9HCT0 whole entry, looked up): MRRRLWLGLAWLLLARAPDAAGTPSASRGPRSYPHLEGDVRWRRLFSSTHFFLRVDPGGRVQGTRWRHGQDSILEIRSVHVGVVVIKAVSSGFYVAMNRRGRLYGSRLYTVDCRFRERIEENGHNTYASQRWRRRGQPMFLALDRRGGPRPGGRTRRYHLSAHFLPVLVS
# 697 NFkB inh: lowers PMA/ionomycin-induced NF-kB signal in 697 B cells; inhibition, % at 4 µM; 697 B-cell NF-kB luciferase reporter, 16 h; AID 435022; actives 0.33% (n = 330,000); in the data active = inhibition above about 35%
# Jurkat NFkB inh: lowers PMA/ionomycin-induced NF-kB signal in Jurkat cells | PMA/ionomycin-induced NF-kB luciferase reporter, luminescence | inhibition, % at 4 µM | actives 0.53% (n = 330,000) | AID 435003; in the data active = inhibition above about 50%
# NR2E3 ag-2: agonists of human NR2E3 nuclear receptor | inhibition of corepressor binding, % at 3.98 µM | CHO-S Gal4-NCOR/VP16-NR2E3 two-hybrid, luciferase | actives 0.35% (n = 360,000) | Q9Y5X4;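 active = inhibition above the mean of all tested compounds plus 3 SD, cut at about 70% in these data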;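 note: 0% = DMSO with NR2E3 transfected cells and 100% = cells lacking NR2E3 construct; higher means lower luciferase signal from less NR2E3 corepressor binding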
# Jurkat NFkB conf: lowers PMA/ionomycin-induced NF-kB signal in Jurkat cells; shares compounds with Jurkat NFkB inh; Jurkat NF-kB luciferase, 16 h; actives 27% (n = 2,700); inhibition, % at 4 µM;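 active = inhibition reaching about 45% at 4 µM in either replicate, limit read from the data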;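 note: plate controls were PMA/ionomycin stimulated DMSO wells for no effect and unstimulated DMSO wells for full effect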
# Active calls of the source: *; / = not tested or not shown; [ ] = dose if it differs, or a comment.
SMILES,miR122 inh,NR2E3 ag-1,FGF22 binding,697 NFkB inh,Jurkat NFkB inh,NR2E3 ag-2,Jurkat NFkB conf
CSC1=NC(C(Cl)(Cl)Cl)N=C(c2ccc(C)cc2)N1 (stereo not given),/,-1,0,-5,70*,2,44
O=C(N/N=C1\CCCc2ccccc21)c1cccc([N+](=O)[O-])c1,-2,2,0,12,-20,-2,/
C[C@H](CO)N1C[C@H](C)[C@@H](CN(C)C(=O)NC2CCCCC2)Oc2c(NS(C)(=O)=O)cccc2C1=O,7[16.7 µM],/,0,/,/,/,/
COc1cc2c(c(OC)c1OC)-c1ccc(OC)c(=O)cc1C(NC(C)=O)CC2 (stereo not given),/,1,0,-149,63*,39,60*
Cc1ccc(NC(=O)/C(Cl)=C/c2ccccc2)cc1C,-4,-5,/,-161,-155,-131,-116
COc1ccc2c3c([nH]c2c1)[C@@H](CO)N(C(=O)C1CCC1)CC31CCN(Cc2cccc(F)c2)CC1,/,/,0,/,/,/,/
CCOc1ccc(Cc2c(Cl)nc(SC)nc2N(C)C)cc1,/,4,0,-70,60*,-37,27
CCCN1C[C@@H](C)[C@H](OC)CN(C)C(=O)c2cc(NC(=O)c3cnccn3)ccc2OC[C@@H]1C,/,/,0,/,/,/,/
COc1ccc(C#Cc2ccc3c(c2)O[C@@H](CN(C)C(=O)c2ccccn2)[C@@H](C)CN([C@H](C)CO)S3(=O)=O)cc1,8[16.7 µM],/,0,/,/,/,/
CN1CCN(c2ccc(-c3cccc(NC(=O)COc4ccc(Cl)cc4)c3)nn2)CC1,7,-3,0,-129,-179,-89,-55
C[C@@H]1CCCCO[C@@H](CN(C)S(=O)(=O)c2ccc(Cl)cc2)[C@H](C)CN([C@@H](C)CO)C(=O)c2cc(NC(=O)CCCN(C)C)ccc2O1,5[16.7 µM],/,0,/,/,/,/
COc1ccc(-c2nnc(SCC(C)C)o2)cc1,6,3,0,-196,-189,-125,-94
Clc1cncc(Cl)c1N/N=C/c1ccncc1,4,3,0,24,35,-15,/
O=C(Nc1cccc(S(=O)(=O)N2CCCC2)c1)c1ccc(Cl)nc1,/,/,0,-39,63*,14,32
Cc1cc(C)c(NS(=O)(=O)c2cccc3cccnc23)c(C)c1,5,2,0,12,2,6,/
CC(C)c1ccc(NC(=O)c2csnn2)cc1,1,6,0,-175,-162,-99,-109
Cc1cccc(NC(=O)CN2C(=O)N/C(=C/c3cc(C)n(-c4ccncc4)c3C)C2=O)c1,-6,1,0,18,7,-29,/
Cc1ccc(C(=O)/C=C\Nc2ccc(C)c(C)c2)cc1,/,1,/,-146,-162,-78,-18
COc1ccc(NC(=O)C(=O)NCC2CCCN2S(=O)(=O)c2ccc(C)cc2)cc1 (stereo not given),/,-3,0,-170,76*,42,64*
COc1cc(SC)ccc1C(=O)Nc1ccc(C)cc1C,-2,-3,/,-112,-153,/,-87
O=C(Nc1ccccc1)N1CCC(c2nc(-c3ccc(S(=O)(=O)N4CCOCC4)cc3)no2)CC1,17,2,/,-82,53*,-42,19
COc1ccc(S(=O)(=O)Nc2ccc3c(c2)CC(=O)N([C@@H](C)CO)C[C@H](C)[C@H](CN(C)C(=O)Nc2c(C)noc2C)O3)cc1,-2[16.7 µM],/,0,/,/,/,/
COc1ccccc1NC(=O)/C(C#N)=C/C=C/c1ccco1,25,-2,/,0,59*,-23,-7
COC(=O)C[C@H]1C[C@H]2c3cc(NS(=O)(=O)c4ccccc4)ccc3O[C@H]2[C@H](CO)O1,1[16.7 µM],/,0,/,/,/,/
Cc1ncoc1C(=O)NC1CCCc2c1cnn2-c1ccc(C(C)(C)C)cc1 (stereo not given),/,/,0,27,60*,96*,59*
SMILES,miR122 inh,NR2E3 ag-1,FGF22 binding,697 NFkB inh,Jurkat NFkB inh,NR2E3 ag-2,Jurkat NFkB conf
C[C@@H]1CN([C@H](C)CO)C(=O)c2cc(-c3ccncc3)cnc2O[C@@H]1CN(C)S(=O)(=O)c1ccccc1,-2[16.7 µM],/,0,/,/,/,/
C[C@H](CO)N1C[C@H](C)[C@@H](CN(C)C)Oc2ncc(-c3ccccc3F)cc2C1=O,6[16.7 µM],/,0,/,/,/,/
COc1ccc(Nc2c3ccccc3nc3ccccc23)cc1,/,-4,0,-90,15,-9,/
Cc1nc(Cc2nnc(SCC(=O)N3CC(=O)Nc4ccccc43)o2)cs1,-3,/,0,9,6,15,/
C[C@@H]1CCCCO[C@@H](CN(C)C(=O)Nc2ccccc2)[C@H](C)CN([C@H](C)CO)C(=O)c2cc(NC(=O)Nc3cccc4ccccc34)ccc2O1,-8[16.7 µM],/,/,/,/,/,/
COc1cc(C=O)c(Br)cc1OCC(=O)NCCc1ccccc1,3,5,0,-35,-6,-14,/
CCC(=O)Nc1ccc2c(c1)C(=O)c1ccccc1C2=O,5,4,/,-87,-161,-120,-107
COc1ccc(N=C2SCC(=O)N2CCc2ccc(OC)c(OC)c2)cc1,/,0,0,-9,3,0,/
N#C/C(=N\Nc1ccc(F)cc1)C(=N)N1CCCCCC1,28,1,0,-181,-194,-157,-55
COc1ccc(C(=O)NCC(c2ccco2)N2CCc3ccccc32)cc1 (stereo not given),/,2,-1,-65,63*,9,23
C[C@H](CO)N1C[C@H](C)[C@H](CN(C)Cc2ccc(Cl)c(Cl)c2)OCc2ccccc2-c2ccccc2C1=O,/,/,0,/,/,/,/
COc1ccc(NC(=O)Nc2ccc3c(c2)C(=O)N([C@H](C)CO)C[C@@H](C)[C@H](CN(C)S(=O)(=O)c2ccc(F)cc2)OCCCC[C@H](C)O3)cc1,-6[16.7 µM],/,0,/,/,/,/
COC(=O)c1ccc(C)c(NS(=O)(=O)c2ccc3c(c2)OCCO3)c1,39,2,/,3,58*,-23,52*
Cc1onc(-c2ccccc2)c1C(=O)OCCOc1cccc(Cl)c1,5,0,0,-15,52*,-25,13
COc1cccc2sc(Nc3nc(-c4ccncc4)cs3)nc12,/,6,42,-28,60*,4,35
O=C(NCC(F)(F)F)[C@H]1[C@H](CO)[C@H]2Cn3c(cccc3=O)[C@@H]1N2C(=O)C1CC1,0[16.7 µM],/,0,/,/,/,/
O=C1C=CCC(/C=C/c2ccccc2)O1 (stereo not given),/,2,44*,-165,100*,/,96*
Cc1ccc(C2(C(F)(F)F)NC(=O)N3CCCN=C3S2)cc1 (stereo not given),-2,1,0,2,52*,-23,6
CO[C@H]1CN(C)C(=O)c2ccc(NC(=O)C3CC3)cc2OC[C@H](C)N(CCC(F)(F)F)C[C@H]1C,-4[16.7 µM],/,0,/,/,/,/
Cc1cc(C)cc(N/C(N)=N/c2nc(C)cc(C)n2)c1,5,-1,0,-14,51*,-49,10
Cn1ncc2c(N3CCN(c4ccc(Cl)c(Cl)c4)CC3)ncnc21,/,1,0,32,59*,36,60*
Cc1c(-c2nc(N)nc(Nc3ccccc3F)n2)oc2ccccc12,-3,-2,/,-182,-200,-115,-99
Cn1nc(C(=O)N2CCN(S(=O)(=O)c3ccc(Cl)cc3)CC2)c2ccccc2c1=O,4,/,0,2,5,15,/
